Source: PubChem (Sanford-Burnham Center for Chemical Genomics)
Jurkat NFkB inh: inhibitors of the PMA/ionomycin-induced NF-kB reporter in Jurkat cells. PMA/ionomycin-induced NF-kB luciferase reporter, luminescence. inhibition, % at 4 µM. 0.53% of 330,000 active. AID 435003; in the data active = inhibition above about 50%
H9c2 TAG inh: inhibitors of triacylglycerol accumulation; H9c2 cells, Nile Red lipid (TAG) fluorescence; cells loaded with 200 µM oleic acid; inhibition, % at 12.5 µM; 0.66% of 230,000 active;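 active = pattern-corrected inhibition of lipid staining of at least 50% with the nuclear-stain viability signal not falling by more than 50%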;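 note: 0% = DMSO wells and 100% = triacsin C control wells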
hiPSC survival: enhancers of human iPSC single-cell survival; 0.044% of 360,000 active; AID 602274; survival enhancement, % at 20 µM; hiPSC single-cell survival, ATPlite luminescence; 100% = ROCK inhibitor wells, 0% = DMSO; in the data active = survival enhancement above about 18%;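 note: cells exposed to compounds for 16 hours before the ATP read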
Lipid droplet: modulators of hepatic lipid droplet formation; AID 1656; AML12 mouse hepatocytes, oleate lipid droplets, BODIPY imaging; inhibition, % at 6.5 µM; 0.4% of 240,000 active;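 active = lipid droplet intensity inhibited by at least 50%, with more than 500 cells counted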
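Material: mouse AML12 hepatocyte cell line, fixed after treatment; Timing: compound with oleate, overnight; Technique: high-content imaging of BODIPY-stained droplets and DAPI nuclei; Probe or stimulus: oleate, 100 µM final; Dosing: compound at 6.5 µM only.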
Gli-Sufu antag: Gli-Sufu pathway antagonism. Sufu-KO-LIGHT fibroblasts, Gli luciferase reporter luminescence. inhibition, % at 5 µM. 0.74% of 340,000 active;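 active = inhibition above about 55%, limit read from the data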;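 note: 0% = DMSO-treated cells and 100% = wells with medium but no cells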
697 NFkB inh: lowers PMA/ionomycin-induced NF-kB signal in 697 B cells. 697 B-cell NF-kB luciferase reporter, 16 h. 0.33% of 330,000 active. inhibition, % at 4 µM; in the data active = inhibition above about 35%
Lipid drop inh: confirmation of inhibitors of hepatic lipid droplet formation | inhibition, % at 5.2 µM | AML12 mouse hepatocytes, BODIPY lipid droplet imaging; droplets induced with 100 µM oleic acid | AID 463183 | shares compounds with Lipid droplet | 65% of 870 active;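 active = inhibition of lipid droplet metric at least 50%, with more than 300 cells in each of four replicates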;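 note: plate controls were DMSO with oleic acid for no effect and 5 µM Triacsin-C for full effect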
AML12 cytotox: AML12 hepatocyte cytotoxicity (counter-screen) | shares compounds with Lipid droplet | z-score at 5 µM | 3% of 870 active | AML12 mouse hepatocytes, DAPI nuclear morphology cytotoxicity imaging; stronger effect = higher value; cells fed 100 µM oleate overnight; in the data active = z-score above about 6.3;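 note: compound exposure lasted overnight at 37 °C before fixation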
AML12 tox ATP: confirmation of cytotoxicity in AML12 mouse hepatocytes; shares compounds with Lipid droplet; AML12 mouse hepatocyte viability, ATP luminescence; cells loaded with 100 µM oleic acid; cytotoxicity, % at 50 µM; 530 tested, under 10 active; AID 463219;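 active = cytotoxicity above 50% in each of four replicates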;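 note: compound exposure lasted overnight at 37 °C before the ATP read; 0% = DMSO-treated cells and 100% = wells with no cells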
An asterisk follows results filed as active; nt = no result given. Sampled rows, rich in hits. Any-hit rate of the full collection: about 1.8%.

SMILES	Jurkat NFkB inh	H9c2 TAG inh	hiPSC survival	Lipid droplet	Gli-Sufu antag	697 NFkB inh	Lipid drop inh	AML12 cytotox	others
Cc1ccc(NS(=O)(=O)c2ccc(-n3cccn3)cc2)c(Cl)c1	nt	-9.0	-1.1	nt	nt	nt	nt	nt
Cc1cc(C(c2ccc(O)cc2)c2cc(C)c(O)cc2C)c(C)cc1O	-14.6	-9.6	-0.4	56.4*	7.2	3.0	21.5	-0.959
CC(C)(C)NC(=O)CSc1nc2ccc(Nc3nc(N4CCOCC4)nc(N4CCOCC4)n3)cc2s1	1.9	nt	1.3	53.1*	32.0	8.7	89.0*	0.588	AML12 tox ATP=-2.1
CCC(C(=O)NCc1cccc(C)c1)n1nc(C)c2c(C)n(-c3ccccc3)nc2c1=O (stereo unspecified)	13.5	nt	-0.4	64.0*	1.9	-10.3	78.2*	-0.533	AML12 tox ATP=21.6
O=C(c1ccc(Cn2ccc([N+](=O)[O-])n2)cc1)N1CCN(Cc2ccccc2)CC1	1.9	-1.7	-0.7	-31.4	2.4	-6.4	nt	nt
O=C(CNc1ccccc1)N/N=C/c1cn(-c2ccccc2)nc1-c1ccccc1	-3.2	nt	1.1	58.4*	4.4	-16.1	37.6	0.372
COc1cc2c3nnc(-c4ccc(F)cc4)c-3cn(Cc3cccc(C)c3)c2cc1OC	6.2	-160.3	-3.2	54.3*	6.2	-26.2	40.1	4.4
COc1ccc(NC(=O)c2sccc2C)cn1	-36.6	15.1	-0.1	60.4*	-35.7	-31.2	0.6	-0.172
CC(=O)NC(CCS(C)(=O)=O)C(=O)Nc1cccc(C)c1 (stereo unspecified)	7.6	8.7	-3.7	-5.4	-3.0	14.1	nt	nt
COC(=O)c1[nH]c2c(c1C)C(=O)CC(c1ccc(OC)c(OC)c1)C2 (stereo unspecified)	-13.9	nt	1.5	nt	2.0	-34.2	nt	nt
COc1ccc(S(=O)(=O)N(CC(=O)N2CCCCCC2)c2ccccc2OC)cc1	9.3	nt	-0.1	58.0*	33.3	1.1	-11.8	-1.35
C#CCOCCOCCOCCNc1nc(N2CCOCC2)nc(N2CCN(C(=O)[C@H]([C@@H](C)CC)n3cc([C@@H](N)Cc4ccc(O)cc4)nn3)CC2)n1	8.8	44.5	-1.0	55.0*	1.6	9.7	13.3	-0.697
OCC[C@@H]1C[C@H](O)[C@@H](O)[C@]2(Cc3ccccc3O2)O1	0.9	nt	-2.0	62.3*	-6.5	10.6	45.0	0.0827
Cc1oc2c(cc(NS(=O)(=O)c3cccs3)c3ccccc32)c1C(=O)OC(C)C	3.2	-9.3	-2.2	68.1*	20.8	-4.3	88.9*	0.021	AML12 tox ATP=5.4
O=C1CCCCCN1C(=O)c1ccccc1	nt	-5.1	1.4	nt	6.0	nt	nt	nt
COc1ccc(-c2csc3nc(C)nc(N4CCCCC4)c23)cc1OC	6.5	6.3	-0.4	-1.8	1.0	24.4	nt	nt
O=C(CCNC(=O)C1CCN(S(=O)(=O)c2ccccc2)CC1)NCc1ccc(Cl)cc1Cl	6.6	nt	0.1	55.8*	-9.5	0.3	75.1*	-0.396	AML12 tox ATP=12.4
Cc1oc(-c2ccc(Cl)cc2)nc1CN1CCC(C(=O)NCCCN2CCOCC2)CC1	-6.1	6.8	-4.4	nt	-17.0	-2.2	nt	nt
O=C(CSc1nc2ccccc2o1)Nc1nc(-c2ccccc2)c(-c2ccccc2)s1	-8.4	nt	-1.7	60.0*	-3.0	-6.4	96.3*	-0.0482	AML12 tox ATP=-11.8
COc1ccc(NC(=O)Cn2nc(C(=O)O)c3ccccc3c2=O)cc1Cl	9.9	nt	-0.6	16.4	-0.5	10.5	nt	nt
Cc1cccc(NC(=O)N2C3CCCC2CC(NC(=O)C(C)(C)C)C3)c1 (stereo unspecified)	-6.6	nt	-0.4	-3.4	9.7	-14.3	nt	nt
O=C(Nc1cc(Cl)ncn1)c1ccccc1	-4.5	-15.8	0.1	nt	5.8	0.6	nt	nt
CC(C)(C)NC(=O)C(c1ccc(-c2ccccc2)cc1)N(C[C@H]1CC[C@@H]([C@@H]2CC[C@H](CO)O2)O1)C(=O)c1cccc(Cl)c1 (stereo partly specified)	nt	34.2	1.4	nt	1.6	19.9	nt	nt
